Laboratory results taken from ChEMBL document CHEMBL4513216, “Probing the Open Global Health Chemical Diversity Library for Multistage-Active Starting Points for Next-Generation Antimalarials” (ACS Infect Dis, 2020).

Assay: Toxicity liver stage against HepG2, at 10uM
Assay type: cell-based
Design: test concentration 10 uM, cell line HepG2-A16-CD81EGFP
Details: human, HepG2-A16-CD81EGFP cells; read-out: INHIBITION
Method in brief: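 Uninfected HepG2-A16-CD81EGFP cells, 3 × 10^3 per well, 1536-well, plated on prespotted compound at 10 μM final, parasite-free screening media added to match infected plates; puromycin 10 μM positive, DMSO 0.5% negative; run in parallel with 48 h PbLuc assay at 37 °C, 5% CO2; viability by CellTiter-Glo luminescence, normalized to controls.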

Structure (SMILES) | cytotoxicity at 10 µM
Cn1nc(C2CC2)c2c1NC(=O)CC2c1ccc(CN2CCCCC2)s1 (stereo unspecified) | -6.37%
c1ccc2[nH]c(C3CCN(Cc4nnc(C5CC5)o4)CC3)nc2c1 | 0.152%
COC(=O)CNC(=O)CCc1cc(Cl)cs1 | -5.31%
CCNCCC(Cc1ccccc1)c1ccco1 (stereo unspecified) | 5.31%
COCCNc1nc2c(c(NCCc3cccs3)n1)CCNCC2 | 3.96%
c1ccc(C(Cn2cnnc2)N2CCOCC2)nc1 (stereo unspecified) | 0.997%
c1cc(COc2ccc(CNC3CCc4ncnn4C3)cc2)ccn1 (stereo unspecified) | -0.279%
Cc1ccc(S(=O)(=O)NC(=O)c2cccc3c2OCCO3)c(C)c1 | 3.25%
Cn1ccc(C(=O)NCc2cccc(N3CCCCC3=O)c2)cc1=O | -6.68%
Cc1nc2c(N3CCC(O)(Cn4ccnc4)CC3)ncnc2o1 | 6.35%
CO[C@H]1COCCN(C(=O)c2ccc(C(F)(F)F)cc2)C1 | 4.94%
CN(C)c1cc(CNC(=O)c2cc(F)ccc2F)ccn1 | -8.35%
CCc1csc(C2CCCN(C(=O)c3ccc(=O)n(CC)n3)C2)n1 (stereo unspecified) | -1.52%
CC(C)c1ncc(Cl)c(C(=O)N2CCCN3CCCC3C2)n1 (stereo unspecified) | -10.2%
CCS(=O)(=O)Nc1cnn(Cc2cccc(Cl)c2)c1 | -11.5%
O=C(CCC(=O)N1CCOCC1c1ccccc1)c1cccs1 (stereo unspecified) | -1.26%
COCC(=O)N1CCCC2(CCN(c3ccsc3)C2=O)C1 (stereo unspecified) | 6.66%
Cc1cc(C(F)(F)F)cc(N2C[C@@H](CN3CCOCC3)[C@@H](CO)C2)n1 | -6.02%
COCCOCC(=O)NC(C#N)c1cccc(Cl)c1Cl (stereo unspecified) | 7.84%
CCOc1ccc(N2CCCN=C2NC(=O)c2ccccc2C)cc1 | -6.69%
Cc1ccc(C(=O)N(Cc2ccc(F)cc2F)C2CC2)c(=O)[nH]1 | -2.01%
CO[C@@H]1CCN(C2CCOCC2)C[C@@H]1Cc1ccccc1 | -4.87%
Cc1ccccc1Cc1nc(CSc2nnc(N)n2C2CC2)no1 | 18%

Structure (SMILES) | cytotoxicity at 10 µM
Cc1cc(C(=O)N2CCNC(=O)C2)c(C)n1CC(F)(F)F | 0.962%
CCS(=O)(=O)CC(=O)N1CCCC(c2noc(C(C)C)n2)C1 (stereo unspecified) | -4.78%
CCC(=O)Nc1cc(Br)cn(C)c1=O | -1.34%
COc1cccc(CNC2CCCOc3cc(C)ccc32)n1 (stereo unspecified) | 8.53%
Cc1nc(NC(=O)NC(CS(C)(=O)=O)c2ccccc2)sc1C (stereo unspecified) | -1.32%
CN(Cc1cccs1)C(=O)CN(C)C1CCc2ccccc21 (stereo unspecified) | 10.1%
Cc1noc(C)c1CN(C)CC1CCCN1c1cccnn1 (stereo unspecified) | 0.746%
CC(C)Cc1nnc(NC(=O)NC(CCO)c2cccs2)s1 (stereo unspecified) | 0.191%
COc1ccc(CN2CCn3cncc3C2)cc1Cn1cncn1 | 7.55%
COc1ccc(F)cc1S(=O)(=O)N1CCC(OC)CC1 | -3.97%
O=C(NCC1CCCCO1)c1cc(Cn2cnc3ccccc32)[nH]n1 (stereo unspecified) | -11.3%
COCCCC(=O)NS(=O)(=O)c1ccc2c(c1)OCCCO2 | -2.77%
CC(=O)N(C)CCc1nc(-c2cc(C(N)=O)co2)cs1 | -4.99%
O=C(C1CCCC1)N1CCCC2(CCN(c3cnccn3)CC2)C1 | 9.53%
Cn1cc(C(=O)N[C@@H]2CN(Cc3cccs3)[C@@H]3CCCO[C@@H]32)cn1 | -13.4%
CN(C)CC1CSCCCN1C(=O)c1ccc(-n2cccc2)cc1 (stereo unspecified) | 10%
CC(C)(C)C1CC(=O)Nc2c1cnn2Cc1ccco1 (stereo unspecified) | -2.17%
O=C(CCN1CCCN(c2nccs2)CC1)NCC1CCCCC1 | -5.1%
CC(=O)NCCc1nc(C(C)C)nn1-c1ccncc1C | 3.26%
Cc1ccc(N2CCCC3(COCCN(c4cnccn4)C3)C2)nn1 (stereo unspecified) | -139%
Cc1noc(C(C)C)c1C(=O)NCCC(=O)N1CCCCC1 | 0.632%
CNC(=O)Cn1nc(C(C)C)c2cnn(C(C)(C)C)c2c1=O | -7.67%
Cc1cc(NCc2cc3n(n2)CCCN(C(=O)N(C)C)C3)ncn1 | -11.4%

Structure (SMILES) | cytotoxicity at 10 µM
CNc1ccnc(NCCSc2nccn2C)n1 | -42.6%
CCOCCNC(=O)c1cnc(Sc2nccn2C)c(Cl)c1 | -44.6%
CCN(C(=O)CCOC)C(c1ccc(Cl)cc1)c1ccccn1 (stereo unspecified) | 1.88%
CCn1nnc2c1C(COCCN(C)C)CN(c1nncs1)C2 (stereo unspecified) | 1.52%
CC1CN(Cc2ccccc2)CCCN1CCS(C)(=O)=O (stereo unspecified) | -1.4%
c1ccc(-c2nnc([C@H]3CCN(C4CCOCC4)C3)o2)cc1 | -1.05%
CCc1ccc(S(=O)(=O)N2CC3(COC(C)(C)OC3)C2)s1 | 5.76%
Cc1cnc(N2CCC3(CCCN3C(=O)c3ccco3)CC2)nc1 | 6.71%
CCN(CCC(=O)OC)S(=O)(=O)c1cnc2c(c1)c(C)nn2C | -15.2%
COc1c(CNC2CCCc3ccccc32)c(C(C)C)nn1C (stereo unspecified) | -2.9%
Cc1nn(C)c2ncnc(N3CCCC(OCc4ccccn4)C3)c12 (stereo unspecified) | 7.96%
CCOc1ncccc1NC(=O)Nc1c(C)nn(C(C)C)c1C | 17.8%
O=C(O)[C@@H]1CCN(C(=O)c2cscn2)[C@@H]1c1ccc(F)cc1 | 4.97%
CC(NCc1ccc(C(C)(C)C)cc1)c1ccc(S(C)(=O)=O)cc1 (stereo unspecified) | 14.5%
Cc1n[nH]cc1CNC1CCN(c2cccc(C(F)(F)F)c2)CC1 | -64.8%
CCN(CC1CCCN(CCc2cccc(OC)c2)C1)C(=O)CN(C)C (stereo unspecified) | 9.05%
CC(C)n1cnc2ccc(NC(=O)CCCn3cccn3)cc2c1=O | -10.6%
CCc1nnc2n1CCN(C(=O)c1cn(-c3ccccc3)nn1)C2 | -141%
COc1c(CNCc2cccc(CS(C)(=O)=O)c2)c(C)nn1C | -5.6%
O=C(NCCC(=O)N1CCCC1)C(OC1CCCC1)c1ccccc1 (stereo unspecified) | -4.36%
CSc1ccc(CN(CCO)C(=O)CCNC(C)=O)cc1 | 5.42%
O=C1Nc2ccccc2CC12CCCN2Cc1ccc(C(F)(F)F)cc1 (stereo unspecified) | 30.2%
CN1C(=O)CC(C(=O)O)C12CCN(Cc1ccc(Cl)cc1F)CC2 (stereo unspecified) | -7.82%

Structure (SMILES) | cytotoxicity at 10 µM
O=C1N(CCO)CCCC12CCN(Cc1noc(C3CCCC3)n1)C2 (stereo unspecified) | -0.973%
O=C(NCCOCC1CC1)Nc1ccc(F)cc1 | 9.28%
Cc1cc(C(=O)O)cc(S(=O)(=O)Nc2ccc3c(c2)OCCCO3)c1C | -4.72%
CCN(CC1CCOC1)C(=O)c1cc(F)ccc1N1CCN(C)CC1 (stereo unspecified) | -7.68%
NC(=O)c1cc(C2CCCN(CCOc3cccc(F)c3)C2)n[nH]1 (stereo unspecified) | -19.6%
CN(CCOc1ccc(C#N)cc1)CC1CC1 | 1.47%
CCS(=O)(=O)c1ncc(CN(C)CCc2ccccn2)n1CCOC | -3.98%
CC[C@@H](C)[C@@H](N)C(=O)Nc1cccc(-c2cnc(N)nc2)c1 | 0.942%
CCc1nc(CN(C)C(=O)c2ccc(OCCCOC)nc2)cs1 | -19.5%
COc1cccc(N2CCN(CCC(=O)NC3CCCC3)CC2)c1 | -5.93%
COCC1CN(C(=O)c2ccccn2)Cc2nccn2C1 (stereo unspecified) | 8.62%
O=C1N[C@H]2OCCC[C@H]2[C@H](c2ccc(C(=O)O)cc2)N1 | -2.51%
Cc1ncc2c(n1)CN(CC(=O)Nc1nccs1)CC2 | -0.586%
CC(C)N1CCC(c2cnc(-c3cn[nH]c3)cn2)CC1 | 5.36%
COc1ccccc1CC(C)(C)NC(=O)CC(F)(F)F | 6.08%
CN(C)CCO[C@H]1CN(CC2CC2)[C@@H]2CCCO[C@H]12 | -96.3%
CN(Cc1noc(C2CC2)n1)C1CCN(Cc2nc(C3CC3)no2)C1 (stereo unspecified) | -1.57%
CCS(=O)(=O)N1CC[C@H]2O[C@H](c3nnc(C)o3)CC[C@H]21 | -75.6%
CCc1[nH]ncc1C(=O)N1CCCC(n2cccn2)C1 (stereo unspecified) | 4.62%
O=C(O)C1(Cc2ccccc2Cl)CCN(c2ncccn2)CC1 | 7.04%
Cc1cccc(CN2CCN(C(=O)c3cnc(C)[nH]c3=O)CC2)c1 | -3.32%
COCc1noc(Cn2ccc3ncccc3c2=O)n1 | 1.56%
NC(=O)N1CCC2(CCN(C(=O)c3cccnc3)CC2)C1 | -83%

Structure (SMILES) | cytotoxicity at 10 µM
CCn1nc(C)c(CN(CCOC)C(=O)c2ccccc2N(C)C)c1C | -1.14%
Cc1cccc(CN(C(=O)CCn2cncn2)C(C)C)c1 | 8.32%
COc1cc(OC)nc(N2CCC3(CC2)OCCCC3O)n1 (stereo unspecified) | 2.67%
O=S(=O)(c1ccc(F)cc1Cl)N1CCCC1c1ccncc1 (stereo unspecified) | -7.95%
Cc1nonc1C1CCCN1Cc1ccc(C(=O)Nc2nccs2)cc1 (stereo unspecified) | 76.7%
O=C(NC1CC1)c1cccc(Oc2ccc3nncn3n2)c1 | -5.29%
Cc1ccccc1C(=O)NC(C)c1cnn(C)c1 (stereo unspecified) | 15.7%
O=C(NC1CC1)C1=CC2(CCN(CCO)CC2)c2ccccc21 | 1.41%
OCC(O)CN1CCc2onc(-c3ccc(C(F)(F)F)cc3)c2C1 (stereo unspecified) | -3.24%
CC1CN(C(=O)c2ccn(-c3cccc(Cl)c3)n2)CCO1 (stereo unspecified) | -5.25%
CC(C)C(=O)N1CCN(C(=O)c2cc(C(C)C)no2)[C@H]2CS(=O)(=O)C[C@H]21 | -9.43%
O=C(CC1CC1)N1CCO[C@H]2[C@H](OCCCn3cccn3)CC[C@@H]21 | 6.23%
Nc1cc(N2CCC(c3cc(Cc4ccccc4)n[nH]3)CC2)ccn1 | 24.6%
Cc1noc(Cl)c1CC(=O)N1CCC(Nc2cccnn2)CC1 | -4.72%
CCn1c(C2CCN(C(=O)c3cc(CC(C)C)no3)CC2)nn(C)c1=O | -2.51%
CC(=O)N1CCC[C@@H](NCc2c[nH]c3ccccc23)[C@@H]1c1ccc(C)s1 | -39%
CCc1ccc(S(=O)(=O)Nc2cc(C(=O)O)ccc2F)s1 | -8.27%
Cc1ccnc2c1NC(=O)CN2C(=O)CCc1cccs1 | -19.5%
CN1CCC(Cc2cnc(CNC(=O)Cc3cccc(F)c3)cn2)CC1 | -2.67%
